Assay outcomes deposited in PubChem BioAssay by several laboratories.
The list is not random: actives were taken first. Their share in the collection is about 2.6%.
Runt-SMMHC FRET: blocks binding of human RUNX1 Runt domain to CBFb-SMMHC; Q01196+Q13951; Cerulean-Runt/Venus-CBFb-SMMHC FRET ratio 530/480, 1 h; inhibition, % at 20 µM; hit rate 0.74% among 220,000; AID 1434;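 active = mean inhibition across duplicate retests at 20 µM reaching about 50%, limit read from the data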;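 also: 0% = DMSO wells and 100% = wells with excess untagged CBFb-SMMHC; inhibitors lower the FRET ratio by blocking Runt binding to CBFb-SMMHC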
Target sequence (Q01196 whole entry, looked up, the tested form may be a part): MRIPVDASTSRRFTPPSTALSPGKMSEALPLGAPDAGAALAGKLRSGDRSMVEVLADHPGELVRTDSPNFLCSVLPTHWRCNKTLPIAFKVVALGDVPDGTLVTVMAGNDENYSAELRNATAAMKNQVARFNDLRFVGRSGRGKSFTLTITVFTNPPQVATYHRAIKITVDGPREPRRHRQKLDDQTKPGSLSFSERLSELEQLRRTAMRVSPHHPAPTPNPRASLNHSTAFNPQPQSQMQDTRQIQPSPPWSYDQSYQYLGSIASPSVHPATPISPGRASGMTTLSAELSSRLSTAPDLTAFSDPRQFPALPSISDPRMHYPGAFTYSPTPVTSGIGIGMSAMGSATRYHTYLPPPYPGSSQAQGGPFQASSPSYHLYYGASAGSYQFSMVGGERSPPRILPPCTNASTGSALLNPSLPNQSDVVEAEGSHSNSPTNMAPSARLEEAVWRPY
Target sequence (Q13951 whole entry, looked up, the tested form may be a part): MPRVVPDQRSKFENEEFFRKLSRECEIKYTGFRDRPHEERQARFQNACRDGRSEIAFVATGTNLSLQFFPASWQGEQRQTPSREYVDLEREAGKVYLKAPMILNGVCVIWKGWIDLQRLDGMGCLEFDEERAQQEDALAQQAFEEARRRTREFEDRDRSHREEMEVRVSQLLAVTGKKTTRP
RanGTP-Impb inh: disruptors of Ran-importin-beta complex formation – biochemical, FRET, CFP-Ran, YFP-importin-beta, homogeneous, primary screen. AID 2216. cell-free CFP-Ran/YFP-importin-beta FRET ratio. hit rate 1.1% among 300,000. inhibition, % (no concentration beside the values);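 active = more than half of the replicate wells show a fall in the fluorescence ratio signal beyond about 16%, limit read from the data, passing the limit was not always enough; inconclusive = exactly half of the replicate wells pass the set limit; inactive = fewer than half of replicates pass the limit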;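 also: 0% = DMSO wells and 100% = Ran loaded with GDP instead of GTP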
Runt-CBFb FRET: Runt domain-CBFb interaction inhibition | Q01196+Q13951 | Cerulean-Runt/Venus-CBFb FRET ratio 530/480, 1 h | inhibition, % at 20 µM | hit rate 0.46% among 220,000 | AID 1496;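 active = inhibition over about 50% at 20 µM in the single-dose screen, limit read from the data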;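 also: 0% = DMSO wells and 100% = excess unlabeled CBFb competitor control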
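Doses: 20 µM compound in 1% DMSO | Material: Cerulean-labeled Runt domain protein | Amount: Each fluorescent fusion protein 100 nM | Schedule: Two 1 h room-temperature incubations shielded from light | Measured by: FRET fluorescence | Evaluation: Loss of energy transfer signal | Controls: Unlabeled CBFb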
VIM-2 inhibitor: blocks Pseudomonas aeruginosa VIM-2 metallo-beta-lactamase; purified VIM-2, nitrocefin hydrolysis, epi-absorbance fluorescence; inhibition, % at 5.6 µM; AID 1527; hit rate 0.89% among 290,000;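 active = inhibition above the mean of all tested compounds plus 3 SD, cutoff set per screening run, cut at about 7.5% in these data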;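 also: red hydrolysis product quenches plate fluorescence so inhibitors raise well fluorescence; 0% = enzyme with DMSO and 100% = DMSO without enzyme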
IMP-1 inh-1: blocks Pseudomonas aeruginosa IMP-1 metallo-beta-lactamase; purified IMP-1, nitrocefin hydrolysis, epi-absorbance fluorescence; inhibition, % at 5.6 µM; hit rate 0.45% among 290,000;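 active = inhibition above the mean plus 3 SD of all compounds in the same screening run, cut at about 4.5% in these data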;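 also: 0% = IMP-1 with DMSO and 100% = DMSO wells lacking enzyme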
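System: purified recombinant IMP-1 beta-lactamase. Medium: Zinc- and detergent-supplemented HEPES buffer, pH 7.1. Compound: one 5.6 µM dose […]. Schedule: 15 min preincubation plus 25 min reaction at 25 °C. Technique: Epi-absorbance fluorescence, 480 nm excitation, 530 nm emission.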
IMP-1 inh-2: selectivity counter-screen for VIM-2 inhibitors: IMP-1 metallo-beta-lactamase inhibitors; purified IMP-1, nitrocefin hydrolysis, epi-absorbance fluorescence; 1,300 tested, under 10 active; inhibition, % at 5.6 µM; shares compounds with VIM-2 inhibitor; call rule not given here;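 also: 0% = enzyme with vehicle and 100% = vehicle without enzyme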
VIM-2 FRET ctr: VIM-2 FRET inhibition, artifact counter-screen. purified VIM-2, CCF2 FRET substrate hydrolysis. inhibition, % at 5.6 µM. shares compounds with VIM-2 inhibitor. AID 1857. hit rate 23% among 1,300;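 active = inhibition above the mean of all tested compounds plus 3 SD, cut at about 19% in these data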;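 also: 0% = VIM-2 plus DMSO and 100% = no enzyme wells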
TEM-1 counter: selectivity counter-screen for VIM-2 inhibitors: E. coli TEM-1 inhibitors. Purified TEM-1, nitrocefin hydrolysis, epi-absorbance fluorescence. inhibition, % at 5.6 µM. shares compounds with VIM-2 inhibitor. hit rate 3% among 1,300;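 active = inhibition above that campaign's mean inhibition plus 3 SD, cut at about 0.46% in these data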;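 also: 0% = TEM-1 with DMSO and 100% = TEM-1 with 100 µM potassium clavulanate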
VIM-2 confirm 2: confirmation of P. aeruginosa VIM-2 metallo-beta-lactamase inhibitors; inhibition, % at 5.6 µM; hit rate 96% among 1,300; shares compounds with VIM-2 inhibitor; AID 2187; purified VIM-2, nitrocefin hydrolysis, epi-absorbance;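 active = inhibition of the VIM-2 beta-lactamase enzyme above about 11% from the earlier first-round screen, limit read from the data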;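 also: 0% = VIM-2 with DMSO and 100% = buffer wells without enzyme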
The depositor's hits bear a star; ? = inconclusive; / = no result given.

SMILES	Runt-SMMHC FRET	RanGTP-Impb inh	Runt-CBFb FRET	VIM-2 inhibitor	IMP-1 inh-1	IMP-1 inh-2	VIM-2 FRET ctr	TEM-1 counter	VIM-2 confirm 2
O=C(OCc1ccccc1)C1=[N+]([O-])OC(C(=O)OCc2ccccc2)C1c1c[nH]c2ccccc12 (stereo not given)	-3	/	2	13*	-1	-2	-7	0	4
CC1CC(=O)N(CC(=O)Nc2ccccc2F)c2ccccc2S1(=O)=O (stereo not given)	/	0	/	-2	-2	/	/	/	/
CC(Sc1nnc(CC(=O)Nc2ccccc2F)n1C)C(=O)Nc1nccs1 (stereo not given)	/	-3	/	-1	-2	/	/	/	/
O=C(Nc1ccccc1N1CCCC1)c1cccc(F)c1	/	1	/	-2	-3	/	/	/	/
COC(=O)c1ccc(NC(=O)c2ccc(F)cc2)o1	1	0	10	-2	-2	/	/	/	/
COC(=O)c1c(NC(=O)C(=O)NCCCN2CCOCC2)sc2c1CCCC2	/	0	/	13*	-4	-2	0	-1	19*
CC(C)(c1ccccc1)c1ccc(OCCCN2CCNCC2)cc1	-2	6	2	2	-2	/	/	/	/
O=C(c1cc2nc(-c3ccccc3)cc(C(F)(F)F)n2n1)N1CCOCC1	0	-1	-1	-1	-6	/	/	/	/
Cc1cc(C)c2nc3nc(C)c(C)cc3c(N)c2c1	92*	14	19	18*	-4	-3	-13	-4	29*
COc1ccc(C(=O)CSc2nc(-c3ccccn3)nc(C)c2Cl)cc1	0	2	-4	29*	-4	-5	-26	-6	61*
COc1ccccc1/C=C(\C#N)C(=O)c1cccn1C	/	2	/	-1	-2	/	/	/	/
Cc1c(OC(C)C(=O)NCCN2CCOCC2)ccc2c3c(c(=O)oc12)CCC3 (stereo not given)	/	1	/	19*	-2	-5	2	-13	26*
Cc1ccc(-c2ccc(/C=N\n3cnnc3)o2)c(Br)c1	/	1	/	13*	-3	-3	6	-6	24*
CCN1CCN(CCNC(=O)CCc2c(C)c3c(C)nn(-c4ccccc4)c3n(C)c2=O)CC1	/	1	/	19*	-4	-3	-1	-3	30*
COc1cc(C(=O)NCCCNC(=O)c2cc(OC)c(OC)c(OC)c2)cc(OC)c1OC	/	3	/	/	/	/	/	/	/
Cc1c(OC(C)C(=O)NCCCN2CCOCC2)ccc2c3c(c(=O)oc12)CCC3 (stereo not given)	/	0	/	24*	-2	-3	-1	-10	33*
COc1ccc(C=O)c2[nH]c3c(Cl)ncnc3c12	/	2	/	16*	-4	-3	-7	-5	24*
Cc1c(OC(C)C(=O)NCCCn2ccnc2)ccc2c3c(c(=O)oc12)CCC3 (stereo not given)	/	6	/	49*	-3	-2	-3	-8	64*
CC(C)Cc1nnc(NC(=O)CN2C(=O)NC3(CCCC3)C2=O)s1	/	0	/	/	/	/	/	/	/
Fc1ccccc1-c1n[nH]c(=S)n1Cc1ccccc1	/	0	/	28*	-5	-4	50*	-8	34*
COC(=O)[C@H]1CN(C(=O)c2ccccc2)C(=O)N1	/	-2	/	1	0	/	/	/	/
CCCC(C(=O)N(C)CC(=O)Nc1ccc(N2CCOCC2)cc1)c1ccccc1 (stereo not given)	/	3	/	/	/	/	/	/	/
Cc1ccc(-c2n[nH]c(=S)n2/N=C/c2ccc(C(=O)O)cc2)cc1	/	0	/	18*	-4	-4	35*	-7	23*
COc1ccccc1CNS(=O)(=O)c1ccc(-n2cccn2)cc1	/	-6	/	-2	-4	/	/	/	/
Cc1ccc(S(=O)(=O)c2cc(C)cc(S(=O)(=O)Nc3ccc(C(=O)O)cc3)c2C)cc1	/	1	/	-1	-1	/	/	/	/
Cc1nc(NCc2cccnc2)c2c3c(sc2n1)CCCC3	0	-2	0	15*	-2	-4	-9	-5	31*
